Results as given in paper PMC2872922 (Journal of medicinal chemistry, 2010).

What was measured:
[1] = molecular target: K18 tau fragment bearing the P301L mutation (K18PL) (Homo sapiens, UniProt P10636, P618L); experiment: Heparin-induced tau K18PL fibrillization assay monitored by thioflavine-T; type: biochemical
[2] = molecular target: tau40-promoted MT-polymerization (tubulin) (Homo sapiens, UniProt P10636); experiment: MT-assembly; type: biochemical; conditions: 50 μM compound, 30 μM tubulin, 20 μM tau40
tau40-promoted MT-polymerization (tubulin), sequence (P10636 1-441 isoform P10636-8): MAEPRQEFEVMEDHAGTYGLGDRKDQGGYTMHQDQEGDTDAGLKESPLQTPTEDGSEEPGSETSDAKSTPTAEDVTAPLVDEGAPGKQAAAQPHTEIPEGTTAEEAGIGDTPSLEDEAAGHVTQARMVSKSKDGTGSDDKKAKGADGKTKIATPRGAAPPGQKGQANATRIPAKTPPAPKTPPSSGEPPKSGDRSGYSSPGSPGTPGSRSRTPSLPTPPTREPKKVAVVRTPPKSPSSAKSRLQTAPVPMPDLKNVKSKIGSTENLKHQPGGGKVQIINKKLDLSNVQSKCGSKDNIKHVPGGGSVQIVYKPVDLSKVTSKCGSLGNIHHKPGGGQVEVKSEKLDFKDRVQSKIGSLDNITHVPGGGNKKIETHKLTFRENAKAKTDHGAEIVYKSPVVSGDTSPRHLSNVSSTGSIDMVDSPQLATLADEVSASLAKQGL
Method in brief: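 Wild-type full-length human tau40 (2N4R) was preincubated with test compound for 120 min at room temperature in RAB (100 mM MES pH 6.9, 1 mM […], 0.5 mM MgSO4). Bovine brain tubulin and GTP were then added. Final concentrations were 30 μM tubulin, 20 μM tau, 50 μM compound and 2 mM GTP, with a DMSO control. Polymerisation was followed at 37 °C by A340 every minute for 45 min.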

[3] = Brain and plasma levels 1 h after i.p. administration; type: in vivo; conditions: female, B6C3F1, mouse, brain, ip, 5 mg/kg, Brain level, mice, 5 mg/kg i.p.
Method in brief: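 Two-month-old female B6C3F1 mice, three per compound, given test compound 5 mg/kg i.p. and sampled at 1 h. Brain hemispheres were homogenised in 10 mM ammonium acetate pH 5.7 (1:2 w/v), and plasma was collected on EDTA. Samples were acetonitrile-extracted and quantified by LC-MS/MS (MRM, positive ESI) against spiked brain/plasma standards (4–4000 ng/mL) using a 1/x-weighted linear fit and triplicate injections.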

[4] = Brain and plasma levels after oral administration; type: in vivo; conditions: mice, oral gavage 5 mg/Kg
Method in brief: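 Female B6C3F1 mice, two months old, were dosed with test compound at 5 mg/kg by oral gavage. Brain homogenate (10 mM ammonium acetate pH 5.7, 1:2 w/v) and EDTA plasma were extracted with acetonitrile. Levels were measured by LC-MS/MS with MRM detection, quantified from matrix-matched standard curves (4–4000 ng/mL) by 1/x-weighted linear regression on the mean of triplicate injections.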

[5] = Phase 2 study, 321 patients with mild or moderate AD; cited from earlier work

K18 tau fragment bearing the P301L mutation (K18PL), sequence (P10636 561-689 P618L): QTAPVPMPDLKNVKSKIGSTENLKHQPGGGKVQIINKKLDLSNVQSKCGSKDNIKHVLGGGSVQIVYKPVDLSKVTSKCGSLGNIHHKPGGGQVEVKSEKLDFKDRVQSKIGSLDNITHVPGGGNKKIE

Row | IC50 [1] [µM] | Compound | other results
1 | 21.7 ± 16 | CNC(=O)c1nn(-c2ccc(Cl)cc2)c(=O)c2c(N)scc12 [Compound 13, 5-Amino-3-(4-chlorophenyl)-N-methyl-4-oxo-3,4-dihydrothieno[3,4-d]pyridazine-1-carboxamide] | 
2 | 6.9 ± 3.4 | CCNC(=O)c1nn(-c2ccc(Cl)cc2)c(=O)c2c(N)scc12 [Compound 14, 5-Amino-3-(4-chlorophenyl)-N-ethyl-4-oxo-3,4-dihydrothieno[3,4-d]pyridazine-1-carboxamide] | concentration at 1 h [3]: > 800 ng/g
3 | 5.9 ± 4.7 | CC(C)NC(=O)c1nn(-c2ccc(Cl)cc2)c(=O)c2c(N)scc12 [Compound 15, 5-Amino-3-(4-chlorophenyl)-N-isopropyl-4-oxo-3,4-dihydrothieno[3,4-d]pyridazine-1-carboxamide] | Brain concentration after oral administration [4]: significant concentrations; concentration at 1 h [3]: > 800 ng/g
4 | 8.1 ± 5.7 | Nc1scc2c(C(=O)NC3CC3)nn(-c3ccc(Cl)cc3)c(=O)c12 [Compound 16, 5-Amino-3-(4-chlorophenyl)-N-cyclopropyl-4-oxo-3,4-dihydrothieno[3,4-d]pyridazine-1-carboxamide] | Brain concentration after oral administration [4]: significant concentrations; concentration at 1 h [3]: > 800 ng/g
5 | 20.5 ± 13.6 | CN(C)C(=O)c1nn(-c2ccc(Cl)cc2)c(=O)c2c(N)scc12 [Compound 17, 5-Amino-3-(4-chlorophenyl)-N,N-dimethyl-4-oxo-3,4-dihydrothieno[3,4-d]pyridazine-1-carboxamide] | 
6 | 32 ± 4.1 | CCN(C)C(=O)c1nn(-c2ccc(Cl)cc2)c(=O)c2c(N)scc12 [Compound 18, 5-Amino-3-(4-chlorophenyl)-N-ethyl-N-methyl-4-oxo-3,4-dihydrothieno[3,4-d]pyridazine-1-carboxamide] | 
7 | 3.1 ± 0.6 | CC(C)NC(=O)c1nn(-c2ccc(Br)cc2)c(=O)c2c(N)scc12 [Compound 19, 5-Amino-3-(4-bromophenyl)-N-isopropyl-4-oxo-3,4-dihydrothieno[3,4-d]pyridazine-1-carboxamide] | 
8 |  | CN(C)c1ccc2nc3ccc(=[N+](C)C)cc-3sc2c1 [methylene blue] | Cognitive decline compared to placebo [5]: significant reduction in cognitive decline

Row | Compound | IC50 [1] [µM] | other results
9 | CCOC(=O)c1nn(-c2ccc(Cl)cc2)c(=O)c2c(N)scc12 [Compound 8, Ethyl 5-amino-3-(4-chlorophenyl)-4-oxo-3,4-dihydrothieno[3,4-d]pyridazine-1-carboxylate] | 3.8 ± 1.6 | Interference with the normal MT-stabilizing function of tau [2]: did not appear to interfere
10 | CC(C)OC(=O)c1nn(-c2ccc(Cl)cc2)c(=O)c2c(N)scc12 [Compound 10, Isopropyl 5-amino-3-(4-chlorophenyl)-4-oxo-3,4-dihydrothieno[3,4-d]pyridazine-1-carboxylate] | 1.6 ± 1.1 | Interference with the normal MT-stabilizing function of tau [2]: did not appear to interfere
11 | Nc1scc2c(C(=O)O)nn(-c3ccc(Cl)cc3)c(=O)c12 [Compound 11, 5-Amino-3-(4-chlorophenyl)-4-oxo-3,4-dihydrothieno[3,4-d]pyridazine-1-carboxylic acid] | 5.4 ± 2.3 | Interference with the normal MT-stabilizing function of tau [2]: did not appear to interfere
